Measured values taken from ChEMBL document CHEMBL1933018 (Bioorg Med Chem Lett, 2012).
pIC50, pKi: −log10 of the molar value.

Experiments:
Progesterone receptor = target: T1, Progesterone receptor (Homo sapiens, UniProt P06401); assay: Antagonist activity at progesterone receptor; type: functional
T1 sequence (P06401 whole entry): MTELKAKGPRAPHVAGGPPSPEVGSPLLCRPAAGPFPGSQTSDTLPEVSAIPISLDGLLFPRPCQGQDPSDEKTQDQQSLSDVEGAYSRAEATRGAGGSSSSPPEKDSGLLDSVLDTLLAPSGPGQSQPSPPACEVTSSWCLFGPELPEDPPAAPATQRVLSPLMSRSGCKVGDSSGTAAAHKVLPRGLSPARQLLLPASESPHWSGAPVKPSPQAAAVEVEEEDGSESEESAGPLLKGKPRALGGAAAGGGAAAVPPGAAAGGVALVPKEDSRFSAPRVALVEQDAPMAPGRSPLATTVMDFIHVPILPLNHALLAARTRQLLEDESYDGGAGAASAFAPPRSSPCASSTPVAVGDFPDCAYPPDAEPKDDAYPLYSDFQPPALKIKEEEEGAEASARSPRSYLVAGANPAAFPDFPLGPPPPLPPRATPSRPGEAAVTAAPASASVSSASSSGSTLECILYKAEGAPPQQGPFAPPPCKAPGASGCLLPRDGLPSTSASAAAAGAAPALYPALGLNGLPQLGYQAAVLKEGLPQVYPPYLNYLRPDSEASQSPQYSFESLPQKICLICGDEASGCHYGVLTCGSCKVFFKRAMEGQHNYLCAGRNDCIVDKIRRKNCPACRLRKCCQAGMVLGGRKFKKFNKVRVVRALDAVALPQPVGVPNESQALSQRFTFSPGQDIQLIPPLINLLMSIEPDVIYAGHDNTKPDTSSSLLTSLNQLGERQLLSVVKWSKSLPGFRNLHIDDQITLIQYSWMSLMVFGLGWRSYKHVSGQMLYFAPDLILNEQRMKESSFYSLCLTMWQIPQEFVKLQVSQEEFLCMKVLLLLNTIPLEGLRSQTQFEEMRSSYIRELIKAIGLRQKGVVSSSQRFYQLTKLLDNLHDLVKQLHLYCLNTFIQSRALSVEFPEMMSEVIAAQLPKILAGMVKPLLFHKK

[1] = Intrinsic clearance in liver microsomes; type: ADME, Microsome; conditions: read-out: CLH
[2] = target: T2, Corticotropin-releasing factor receptor 1 (Homo sapiens, UniProt P34998); assay: Antagonist activity at human recombinant CRF1 receptor expressed in CHO cells by cAMP assay; type: functional, cell-based
T2 sequence (P34998 whole entry): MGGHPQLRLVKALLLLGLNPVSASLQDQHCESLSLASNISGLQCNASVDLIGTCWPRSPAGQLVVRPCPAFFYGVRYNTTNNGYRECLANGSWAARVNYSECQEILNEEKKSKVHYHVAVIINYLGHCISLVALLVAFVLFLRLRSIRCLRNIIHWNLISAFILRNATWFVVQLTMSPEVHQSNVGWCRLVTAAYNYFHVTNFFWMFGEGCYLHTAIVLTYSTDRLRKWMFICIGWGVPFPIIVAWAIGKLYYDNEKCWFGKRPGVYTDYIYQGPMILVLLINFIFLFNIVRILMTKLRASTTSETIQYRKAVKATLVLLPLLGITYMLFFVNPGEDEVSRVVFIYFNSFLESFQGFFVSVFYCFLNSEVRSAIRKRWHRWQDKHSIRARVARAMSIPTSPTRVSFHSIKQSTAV
Outline: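 CHO cells stably expressing recombinant human CRF-1 were grown in DMEM:F12 (1:1) with 10% FBS, 400 µg/ml Geneticin and 1% Glutamax at 37 °C, 5% CO2 to 70% confluence. 10,000 cells/well in PBS with 500 µM IBMX (final) were stimulated with hCRF (108 nM final) plus test compound. cAMP was read by HitHunter cAMP II kit. Compounds were tested repeatedly over a 0.5-log serial dilution series.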

Compound	pIC50 (Progesterone receptor)	microsomal CLint [1]	pKi [2]
CC#C[C@]1(O)CC[C@H]2[C@@H]3CCC(=O)C(CCC(=O)O)=C3[C@@H](c3ccc(N(C)C=O)cc3)C[C@@]21C	6.37		
CC#C[C@]1(O)CC[C@H]2[C@@H]3CCC4=CC(=O)CCC4=C3[C@@H](c3ccc(N(C)C=O)cc3)C[C@@]21C	8.00	81 µL/min/mg	
CC#C[C@]1(O)CC[C@H]2[C@@H]3CCC4=CC(=O)CCC4=C3C(c3ccc(N(C)C)cc3)=C[C@@]21C	6.51		
CC#C[C@]1(O)CC[C@H]2[C@@H]3CCC4=CC(=O)CCC4=C3[C@@](Cl)(c3cc(Cl)c(N(C)C)c(Cl)c3)C[C@@]21C	6.11	76 µL/min/mg	
CCCCN(CC)c1nc(C)nc2c1c(C)c(CO)n2-c1c(C)cc(C)cc1C			8.22
CCCCN(CC)c1nc(C)nc2c1c(C)c(C=O)n2-c1c(C)cc(C)cc1C			7.28
CCCCN(CC)c1nc(C)nc2c1c(C)c(COC)n2-c1c(C)cc(C)cc1C			7.96
CCCCN(CC)c1nc(C)nc2c1c(C)c(C)n2-c1c(C)cc(C)cc1C [ANTALARMIN]			7.49
CC#C[C@]1(O)CC[C@H]2[C@@H]3CCC4=CC(=O)CCC4=C3[C@@H](c3ccc(N(C)C)cc3)C[C@@]21C [MIFEPRISTONE]		92.5 µL/min/mg	
